Experimental findings from the EternaBench riboswitch data are described below.

The data set relates to MS2 coat protein. Put plainly: apparent Kd, MS2 coat protein; higher = weaker binding; RNA-MaP array; FMN 200 µM where present. Summed up: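 Two titrations, one without ligand and one with constant ligand, were run with SNAP-549-labelled MS2 coat protein from 0.7 or 1.5 nM, doubling to 3 µM. The targets were designs transcribed by stalled E. coli RNA polymerase on Illumina sequencing-chip clusters, in 100 mM Tris-HCl pH 7.5, 80 mM KCl, 4 mM MgCl2, BSA, DTT, yeast tRNA and Tween-20. The apparent Kd is the median of filtered per-cluster binding-curve fits, with green signal normalised to red-channel RNA signal and control-cluster median Fmax.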

Where [1] appears, read: designed as: OFF switch for flavin mononucleotide, no ligand.
The mark [2] stands for this setting: ligand present: flavin mononucleotide, designed as: OFF switch for flavin mononucleotide.
The mark [3] stands for this setting: designed as: ON switch for flavin mononucleotide, no ligand.
The mark [4] stands for this setting: ligand present: flavin mononucleotide, designed as: ON switch for flavin mononucleotide.

As to “GGUACUCAAAGAGUACGGAGUCGAACAUGAGGAUCACCCAUGUAGGAUAUGCUAAGCUUGAAGUUGCAGAAGGACAUGUGCAGC”, the “apparent Kd” value is, setting by setting: under setting [1], 10.7 nM; under setting [2], 11.1 nM.
In the case of “GGAUAGGACAGAGGAUAUACGUGCUAGAGAUACUAGCAAAAUGUCCUCACAUGAGGAUCACCCAUGUAGAAGGCUGUCCUAUCG”, the “apparent Kd” value under setting [1] worked out at 7.96 nM and the “apparent Kd” value under setting [2] amounted to 156 nM.
The matching figures for “UUCUUGGCAGGAUAUGCUUUUUUAGACAUGAGGAUCACCCAUGUGAUUAUUUUUGGUUUUGCAGAAGGGCCUUAAU”: 65.4 nM and 87.2 nM.
Take “AUGGAACAUGAGGAUCACCCAUGUGAGGAUAUCGUCGGCGCGCUUGAAACGAGCUGCCCGAGAAGGCACAGUGG”: the “apparent Kd” value under setting [1] came out at 160 nM and the “apparent Kd” value under setting [2] came out at 238 nM.
Consider “UUAAAAGUGACAUGAGGAUCACCCAUGUGAAUUAGUAGUAGCAGAAGGCACGUGGGAAGACCAAGUGAGGAUAUGUAGCUUUAA”, for which the “apparent Kd” value by setting is: under setting [3], 515 nM; under setting [4], 44 nM.
Turning to “GUCGGAAACGACAAAAGUAGCAUACGAGAAGGUUGAUCCAAGACAUGAGGAUCACCCAUGUAGUUAGAGGAUAUUGGAUGCUAC”, the “apparent Kd” value under setting [3] is 163 nM and the “apparent Kd” value under setting [4] is 116 nM.
On to “GCAAGAACGGGUCAGUCCCAGAUGAGAAGGGUAGGUGGCGAUGAGUACAUGAGGAUCACCCAUGUACAGGAUAUCAUCAUUGUA”, for which the “apparent Kd” value is, setting by setting: under setting [1], 7.63 nM; under setting [2], 8.66 nM.
Regarding “AAAGACAGACAUGAGGAUCACCCAUGUUACGAAGAUAAUGGGAGAAGGGCGAUUGCAAAGCAAUCGCAGGAUAUUCAUAUUGUC”, the “apparent Kd” value turned out to be 39.6 nM under setting [3] and 10.8 nM under setting [4].
Regarding “GUAUAUCACUCAGGAUAUCUGUAAUUUGUUGAAACAUGAGGAUCACCCAUGUUCAUGAAUUUAUAGGAGAAGGGAGAGAUAUAC”, the “apparent Kd” value under setting [3] stood at 4.58 nM and the “apparent Kd” value under setting [4] was 4.69 nM.
For “UCGCUGUCAGGAUAUCUUAUAUAGAACAUGAGGAUCACCCAUGUUCAUGUAUUCUGUGAGAGAGAAGGGACUCCUU”, the “apparent Kd” value amounted to 15 nM under setting [1] and 17.4 nM under setting [2].
As for “GUAGCUAUCGGAGGAUAUUCAUAGCCGAAAGGCACAUGAGGAUCACCCAUGUGCGGAAACGCUUGGGAGAAGGCCGAUAGCUAC”, the “apparent Kd” value is 25 nM under setting [3] and 15.1 nM under setting [4].
Consider “UUUGAUUAUGUGAGGAUAUACUGUUUGUAUUGAUUGUAGAAGGUACAUGAGGAUCACCCAUGUUUUGUAUUUAU”, for which the “apparent Kd” value runs as follows: under setting [1], 18.6 nM; under setting [2], 19.4 nM.
The matching figures for “GAUAAACAUGAGGAUCACCCAUGUGAGGAUAUGCGUACGUUGUCCGUAGGCGACGUGCGCAGAAGGCGCAAGGU”: 99.4 nM and 216 nM.
As to “CUCAUGUUAGGAUAUGCGCUCGACGUAGUGGUUGAGCUCUAGCAGAAGGAACAUGAGGAUCACCCAUGUUUGCA”, the “apparent Kd” value by setting is: under setting [1], 68.5 nM; under setting [2], 21.3 nM.
Consider “GGGCUGUCAGGAUAUGGGCCCGGGCCCGAAAGGGCCCGGGUUUAGAAGGGACAUGAGGAUCACCCAUGUGGCCC”, for which the “apparent Kd” value under setting [1] was 32.5 nM and the “apparent Kd” value under setting [2] is 37.2 nM.
Take “ACUAUACGAGGAUAUACUGACGGGCCUCAGGCAUACAUCAGACAUGAGGAUCACCCAUGUAGAAGGCGUAUACU”: the “apparent Kd” value runs as follows: under setting [1], 104 nM; under setting [2], 40.6 nM.
For “CGCAAACAUGAGGAUCACCCAUGUCAAUGUGAUCAAGGAUAUGGGUUCCGAAAUGGAACACCAGAAGGUGAGUAAU”, the “apparent Kd” value by setting is: under setting [3], 142 nM; under setting [4], 37.3 nM.
As for “CGCAGUACUUAGGUACUACACAUGAGGAUCACCCAUGUAUCACAGGAUAUGCAUGAUAUAUUCAGGCAGAAGGGUGAUCUUACC”, the “apparent Kd” value by setting is: under setting [3], 54.5 nM; under setting [4], 130 nM.
Turning to “ACAUGAGGAUCACCCAUGUUGACAUAGGAUAUACAACAUUAGUUUCAUUCAUGUAAACUUUGAUAGUAGAAGGAUGGUACAUGA”, the “apparent Kd” value reads like this: under setting [1], 13.2 nM; under setting [2], 13 nM.
For “GUGAGGUCAGGAUAUGCAUGGCGGGACUUGCGUCGUGGCGUGGAGAAGGGACAUGAGGAUCACCCAUGUGGAGU” the same measures were 87.6 nM and 49.5 nM.
For “AGAAACUACGAGAAGGACAAAACCGGUGCCGCAAACAUGAGGAUCACCCAUGUAGGAUAUCGUAGUUUCAGGAUCGUGAGAUCA”, the “apparent Kd” value under setting [1] was 9.2 nM and the “apparent Kd” value under setting [2] came out at 31.2 nM.
For “ACUUCACAUGAGGAUCACCCAUGUCAGGAUAUCCAGCACUAGCAGGCUCGCUCUUGAAGGAGAAGGGACGGGUA” the same measures were 46.1 nM and 54.6 nM.
For “CGGUUGCGCUCCUAUGGUUUGAACAUGAGGAUCACCCAUGUACAGGAUAUAGUAAGAACGCCUUACUAGAAGGGUACGUUCUCG” the same measures were 18.9 nM and 22 nM.
Consider “GACGGUGAUGUAGGAUAUACGCUGGAUAACAGCGUAGAAGGACAUGAGGAUCACCCAUGUAAAGUGUCUCUAAAUAACACCGUC”, for which the “apparent Kd” value under setting [1] is 20.7 nM and the “apparent Kd” value under setting [2] came to 47.5 nM.
The matching figures for “CUGAUGUGAGGAUAUGUGAUCUGCCUUCUAUAUAGAUGAUUACAGAAGGCACAUGAGGAUCACCCAUGUAGAUC”: 74.7 nM and 62.6 nM.
For “UUGUUAUAUGUAGGAUAUGCAUAUUAUUAUUAUGCAGAAGGACAUGAGGAUCACCCAUGUAUAUUGUUAUUAUAUAUUAUAUAU” the same measures were 24.2 nM and 32.5 nM.
The matching figures for “UUUUAACAUGAGGAUCACCCAUGUGAGGAUAUCGAAAUUUAUAUUAAUAUUAAUAAUUCGAGAAGGCACAUUUU”: 142 nM and 137 nM.
Regarding “AGCAACAUGAGGAUCACCCAUGUUGGUUCGAAAACGGACUCACAGGAUAUGCGGCGUAAUCGCUCGCAGAAGGGUGCGUCCUCA”, the “apparent Kd” value runs as follows: under setting [3], 14.1 nM; under setting [4], 25.6 nM.
In the case of “UAAUGACAUGUAGGAUAUCGAGGCCUAUGGCCUCGAGAAGGACAUGAGGAUCACCCAUGUAUUCCGAAUGAAUCAAAUAAUAAA”, the “apparent Kd” value under setting [1] is 15.6 nM and the “apparent Kd” value under setting [2] was found to be 30.8 nM.
For “GUUUCUAUAAGUUAUAAUUAACAGUCAGAAGGUGAUACUACGACAUGAGGAUCACCCAUGUAAUUCAAGGAUAUGAACUUAAUC”, the “apparent Kd” value runs as follows: under setting [3], 1120 nM; under setting [4], 539 nM.
For “AAGUUUGUACGAGGAUAUCAGUUGUAUCUAAAUUCAACAUGAGGAUCACCCAUGUUGCAAUGGAGUGAGAAGGCGUGUGGGCAA” the same measures were 31.3 nM and 22.8 nM.
For “GUCGGAAACGACAAAAGUAUGGAUCCAGAAGGCAUGAACAUGAGGAUCACCCAUGUCUAAAGAUAUGAGGAUAUGGAUCCAUAC” the same measures were 6.66 nM and 4.44 nM.
In the case of “UUUUACAUAGGAUAUAGUUUGUUGUACAUGAGGAUCACCCAUGUUUUUGGUUGUGCUUUUCUAGAAGGAUGUUUCU”, the “apparent Kd” value by setting is: under setting [1], 47.7 nM; under setting [2], 41.7 nM.
The matching figures for “GGUGCGUUUGUGAGGAUAUGCUGGUCCUUGGUUCAGCAGAAGGCACAUGAGGAUCACCCAUGUGGUGUCGUACC”: 240 nM and 28 nM.
Take “CUAUUGAUAACAGGAUAUAUGAGUCCUACAUGAGGAUCACCCAUGUAGGUGAUCAGCCGUGAUUAGUAGAAGGGUUAUCAAUAG”: the “apparent Kd” value under setting [3] turned out to be 12.7 nM and the “apparent Kd” value under setting [4] was 6.63 nM.
With “GCACUGGAUGUAGGAUAUCAGGACGAUAAGUCCUGAGAAGGACAUGAGGAUCACCCAUGUAAACUCUAACCAGUGCAUAAUAUA”, the “apparent Kd” value reads like this: under setting [1], 14 nM; under setting [2], 20.4 nM.
The matching figures for “ACGCCCUGAGGAUAUCUUAUCCCGUACAUGAGGAUCACCCAUGUUUUCCUCCGGGCUCCGAGAGAAGGCAGGCCCA”: 42.2 nM and 75.9 nM.
For “AAAAGCUCAGGAUAUACGGUCUGUUGUUGAGAAAUAAAAAAACAUGAGGAUCACCCAUGUAGAAGGGAGCGAAA” the same measures were 79.5 nM and 160 nM.
For the sequence “ACGUGUCGUGUAGGAUAUGACACAGGAAACUGGUCAGAAGGACAUGAGGAUCACCCAUGUAAAAUGUUCAAGAAUGACGUAUGC”, the “apparent Kd” value is, setting by setting: under setting [1], 58.6 nM; under setting [2], 105 nM.
The matching figures for “GCACGGUUGGUAGGAUAUCAUUGCGAUUAGCUAUGAGAAGGACCACAUGAGGAUCACCCAUGUCCUCUAAUUAGCCUGCCGUGC”: 152 nM and 355 nM.
With “UUAUUUAUACAAGGAUAUCAAUUAUAUACAAAUCCAACAUGAGGAUCACCCAUGUUUUAUUUUUUUGAGAAGGUGUAUUGUCAG”, the “apparent Kd” value is, setting by setting: under setting [3], 32.8 nM; under setting [4], 32 nM.
Turning to “CGUGACUCAGGAUAUCUAUUAUGUCACAUGAGGAUCACCCAUGUCCAGCGAAAGCUGGAGGGAGAAGGGAGUCACG”, the “apparent Kd” value is, setting by setting: under setting [1], 97.9 nM; under setting [2], 34.9 nM.
The matching figures for “ACAUGAUAUGUAGGAUAUCACAACAUGAGUUUUAAUAUUGUUAUUUAGGAUUGAGAAGGACAUUUACAUGAGGAUCACCCAUGU”: 17.5 nM and 14.6 nM.
The matching figures for “UUUUUGUGAGGAUAUCAGUAGUAAAUAAAUAAAAUUACUACUGAGAAGGCACAUGAGGAUCACCCAUGUUCCUU”: 13.7 nM and 33.4 nM.
With “CCGGAAAUGCAGGAUAUCGUAUCGGAUACGAUACGAGAAGGGUAUACAUGAGGAUCACCCAUGUGUCCUGCCGG”, the “apparent Kd” value runs as follows: under setting [1], 42.5 nM; under setting [2], 40.6 nM.
With “AAGUCGUGAGGAUAUACAUGGAUAUACAUUUAUGUAGAACUACAUGAGGAUCACCCAUGUAGAAGGCACGAAUA”, the “apparent Kd” value reads like this: under setting [1], 56.2 nM; under setting [2], 147 nM.
For “AGCAUCUGAGGAUAUACUGGGUAUGGAAGGCGAAGGGCCAGACAUGAGGAUCACCCAUGUAGAAGGCAGUUUGC” the same measures were 79.3 nM and 32.9 nM.
For “AAUUAUAUACAGAAGGAGUUAUAUUAAGUAUUACUAGGAUAUGUUCACAUGAGGAUCACCCAUGUCAUAUUGGGAUUUAUUUUU” the same measures were 17 nM and 21.6 nM.
